Columns and labels:
DROSHA = assay: Co-IP of overexpressed DROSHA with ERH; format: binding, human; conditions: ectopic DROSHA co-expressed with C-terminal tail of DGCR8
How it was run: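 HEK293E cells at 50% confluence were transfected with 5 μg total of Flag-, HA- or myc-tagged plasmids using branched/linear PEI (1:1) and harvested after 2 days. Anti-Flag, anti-HA or protein G-bound anti-myc beads were incubated with lysate 1–2 h at 4°C, washed three times and eluted in SDS buffer for western blot.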

DGCR8 = assay: Co-IP of ERH and DGCR8 in DROSHA knock-out cells; format: binding, human; conditions: HCT116 DROSHA knock-out cells
How it was run: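 HCT116 wild-type and DROSHA knock-out cells were grown in McCoy's 5A with 9% FBS. Proteins were boiled at 95°C for 5 min, separated on 8–16% Tris–glycine gels and transferred to PVDF. Detection was by infrared imaging or chemiluminescence.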

miR-144–451a = assay: ERH rescue experiment, qRT-PCR; format: cell-based, human; conditions: ERH ectopically expressed in ERH-depleted HEK293E cells, shERH, n = 3
How it was run: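 HEK293E cells at 50% confluence got shERH (3′UTR-targeting) plasmid with Fugene HD for 48 h, then were trypsinized and counted. 4E5 cells were co-transfected with 2.5 μg total of shERH, pri-miRNA expression plasmid and wild-type or homodimerization-mutant ERH plasmid (1:2:2) using 5 μl Fugene HD. Total RNA was harvested 48 h later for qRT-PCR.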

Enhancer of Rudimentary Homolog [ERH]
interaction between DROSHA and ERH (DROSHA): could not detect meaningful interaction
interaction between ERH and DGCR8 (DGCR8): not affected by the absence of DROSHA
expression of miR-144 (miR-144–451a): without significantly altering miR-144 expression
expression of miR-451a (miR-144–451a): increased the expression of miR-451a
